# High-throughput results: PubChem BioAssay, several laboratories
# The list is not random: actives were taken first. Their share in the collection is about 2.4%.
# HKDC1 inh = HKDC1 hexokinase inhibitors, primary screen, biochemical, fluorescence, uHTS; recombinant HKDC1, G6PDH/diaphorase resazurin coupled fluorescence; inhibition, % at 20 µM; AID 493160, 2011; 340,000 tested, 0.16% active;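 active = inhibition above about 35% when tested at 20 µM, limit read from the data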;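 also: plate controls were DMSO wells with enzyme for no effect and DMSO wells lacking enzyme for full effect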
#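 Test system: HK5 enzyme. Quantity: 5 µg/mL HK5 final. Reagent: glucose and ATP substrates. Schedule: 90 min reaction incubation at room temperature, dark. Technique: resazurin-to-resorufin fluorescence via G6PDH and diaphorase coupling, 525/613 nm. Control set: DMSO wells with and without enzyme mix.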
# PfG6PD inh = PfG6PD enzyme inhibitors, primary screen, biochemical, fluorescence intensity, uHTS | 350,000 tested, 0.78% active | PfGluPho enzyme, NADPH resazurin-diaphorase fluorescence | AID 504690, 2011 | inhibition, % at 20 µM;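 active = inhibition reaching at least a set limit at 20 µM in the primary screen, cut at about 59% in these data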;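 also: 0% = DMSO wells with substrate and 100% = DMSO wells lacking glucose-6-phosphate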
# APOBEC3G inh = APOBEC3G DNA deaminase inhibitors, primary screen, biochemical, fluorescence, single-stranded DNA substrate, uHTS. recombinant A3G, ssDNA deamination FAM/TAMRA fluorescence. inhibition, % at 20 µM. 330,000 tested, 0.28% active. AID 493012, 2011;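 active = inhibition of at least 40% at 20 µM, with no more than 30% in the related APOBEC3A deaminase screen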;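 also: plate controls were DMSO wells with A3G for no effect and wells lacking A3G enzyme for full effect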
# SUMO HTRF inh = inhibitors of in vitro SUMOylation cascade, primary screen, biochemical, HTRF, uHTS. 290,000 tested, 0.36% active. HTRF SUMOylation assay, SAE1/SAE2 + UBC9. inhibition, % at 35 µM; in the data active = inhibition above about 50%, passing the limit was not always enough; inconclusive = no clear call, values can overlap the other calls
# Target sequence (P63279 whole entry, looked up): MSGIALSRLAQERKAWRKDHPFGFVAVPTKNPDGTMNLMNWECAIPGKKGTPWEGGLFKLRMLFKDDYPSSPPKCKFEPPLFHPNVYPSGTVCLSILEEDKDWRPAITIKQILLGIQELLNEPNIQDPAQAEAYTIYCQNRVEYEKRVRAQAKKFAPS
# A3A deaminase = APOBEC3A ssDNA deaminase inhibitors, primary screen, selectivity assay for APOBEC3G inhibitor project, biochemical, FAM/TAMRA oligo cleavage fluorescence | DNA dC->dU-editing enzyme APOBEC-3A (Homo sapiens), P31941 | recombinant A3A, FAM/TAMRA ssDNA deamination fluorescence | inhibition, % at 20 µM | 330,000 tested, 0.41% active | AID 493011, 2011;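 active = at least 40% inhibition at 20 µM here, with at most 30% in a related deaminase screen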;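 also: plate controls were A3A with DMSO for no effect and wells lacking A3A enzyme for full effect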
# Target sequence (P31941 whole entry, looked up): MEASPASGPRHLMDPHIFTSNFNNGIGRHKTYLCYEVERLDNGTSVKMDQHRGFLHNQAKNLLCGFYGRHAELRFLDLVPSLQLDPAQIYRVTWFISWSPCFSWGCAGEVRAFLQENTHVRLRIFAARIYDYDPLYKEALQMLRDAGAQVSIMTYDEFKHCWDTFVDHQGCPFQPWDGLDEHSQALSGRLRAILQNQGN
# PfM18AAP inh-1 = PfM18AAP inhibitors, malaria aminopeptidase, primary screen, biochemical, QFRET, recombinant enzyme; M18 aspartyl aminopeptidase (Plasmodium falciparum 3D7); H-Glu-NHMec fluorogenic cleavage; inhibition, % at 7.35 µM; 290,000 tested, 1.2% active; AID 1822, 2009;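 active = inhibition above the campaign mean inhibition over all tested compounds plus 3 SD, cut at about 28% in these data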;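 also: 0% = plate median of test compound wells and 100% = 2 mM ZnCl2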
# PfM18AAP inh-2 = PfM18AAP inhibitors, malaria aminopeptidase, confirmation, biochemical, QFRET, recombinant enzyme, triplicate; shares compounds with PfM18AAP inh-1; H-Glu-NHMec fluorogenic cleavage; inhibition, % at 7.35 µM; 2,400 tested, 28% active; AID 2170, 2009;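 active = mean inhibition over replicate wells above the hit cutoff set for the earlier primary screen, cut at about 29% in these data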;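 also: 0% = median of test compound wells and 100% = 2 mM ZnCl2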
# CTSL1 counter = cathepsin L1 inhibitors, retest, confirmation, counter-screen for PFM18AAP inhibitor project, biochemical, QFRET, triplicate; inhibition, % at 5.96 µM; purified cathepsin L1, Z-Leu-Arg-MCA fluorescence; shares compounds with PfM18AAP inh-1; 2,400 tested, under 10 active;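 active = average inhibition across replicates above the hit cutoff set in the earlier primary screen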;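 also: 0% = median of test compound wells and 100% = Z-Phe-Ala-diazomethylketone 1 µM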
# Target sequence (P07711 whole entry, looked up): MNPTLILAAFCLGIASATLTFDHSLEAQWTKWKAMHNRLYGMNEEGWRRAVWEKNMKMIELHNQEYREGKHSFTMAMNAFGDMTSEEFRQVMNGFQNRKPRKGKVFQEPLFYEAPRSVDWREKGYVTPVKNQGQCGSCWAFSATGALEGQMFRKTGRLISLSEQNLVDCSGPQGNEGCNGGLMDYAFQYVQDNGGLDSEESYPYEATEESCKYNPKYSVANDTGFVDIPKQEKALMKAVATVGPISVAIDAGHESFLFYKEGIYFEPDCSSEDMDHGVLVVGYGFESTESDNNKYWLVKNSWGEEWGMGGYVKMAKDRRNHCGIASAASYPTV
# Starred values were filed as active, the others as inactive; ? = inconclusive; . = no result shown.
SMILES,HKDC1 inh,PfG6PD inh,APOBEC3G inh,SUMO HTRF inh,A3A deaminase,PfM18AAP inh-1,PfM18AAP inh-2,CTSL1 counter
NC(=O)CS(=O)(=O)c1ccc(Cl)cc1,2.3,-0.5,-4.8,10.7,-1.6,40.1*,-55.6,-2.0
COc1ccc(CSc2nncn2N)cc1Br,-5.0,-5.9,8.7,8.7,3.8,5.6,.,.
COc1ccc(CNC(=O)CSc2ncn[nH]2)cc1OC,-6.4,-27.5,13.7,17.9,3.7,33.6*,17.0,-4.4
CCOc1cc(N2CCOCC2)c(OCC)cc1NC(=O)CSc1ncn[nH]1,-5.2,4.9,2.8,-7.5,15.8,48.6*,-13.4,-3.0
O=C(C[n+]1cc(-c2ccccc2)n2c1CCCCC2)c1ccc(Cl)cc1,-10.8,-3.6,-3.7,5.8,-3.1,-7.3,.,.
CC(=O)c1ccc(Nc2ncnc3ccc(Br)cc23)cc1,.,-0.2,.,.,.,.,.,.
CNC(=S)NNC(=O)c1sccc1C,-5.4,3.9,-3.1,-5.7,-2.3,35.4*,19.4,-2.9
CC(=O)Nc1ccc(Nc2cc(C)c3ccccc3n2)cc1,1.7,5.0,-11.0,6.5,-8.8,1.9,.,.
O=C(CCNC(=O)c1ccc([N+](=O)[O-])cc1)N/N=C/c1ccc(F)cc1,7.1,6.8,-4.3,12.6,0.9,-2.5,.,.
O=C(Cn1cncn1)c1ccc(Cl)cc1,-3.4,-12.6,-1.6,24.0,1.7,59.0*,35.9*,2.5
COC(=O)CC1=NN(c2ccc(OC)cc2)C(=O)/C1=C\c1ccc(Cl)cc1,-8.4,14.5,-0.3,12.6,0.8,2.7,.,.
CCc1ccc(CNc2ccc3c(c2)ncn3CC)cc1,4.8,26.1,-7.0,27.7,-4.1,7.3,.,.
S=c1[nH]nc(Cc2noc3ccccc23)n1-c1ccccc1,2.1,26.0,32.1,-4.6,2.1,33.1*,-1.2,-2.6
O=C(C1CCCO1)N1CCN(C(=S)Nc2ccccc2F)CC1 (stereo not given),7.8,-14.1,-1.5,-0.4,6.0,3.9,.,.
Cc1nc(C)c(C(=O)Nc2nc3c(C)cccc3s2)o1,-2.0,18.1,14.6,-1.9,30.6,10.1,.,.
O=C(CSc1ncn[nH]1)CSc1ncn[nH]1,3.6,5.8,-2.6,-9.1,4.7,47.5*,18.8,-8.1
COc1ccc(S(=O)(=O)N2CCC3(CC2)OCCN3S(=O)(=O)c2ccc(C)cc2)cc1OC,-1.4,-16.7,21.6,.,3.5,.,.,.
COc1cc(C(=O)NNc2nc3cc4c(cc3s2)OCO4)cc(OC)c1OC,0.4,53.7,0.0,-11.6,4.3,40.6*,16.4,-6.2
NC(=O)c1c(NC(=O)C2CC=CCC2C(=O)O)sc2c1CCCCC2 (stereo not given),0.8,42.4,16.7,21.5,14.2,40.0*,-19.2,-1.8
COc1cccc(OC)c1OCc1cc(C2C3CCCC=C3C(C#N)=C(N)C2(C#N)C#N)c(C)cc1C (stereo not given),13.2,19.5,-0.7,-28.1,-1.1,36.2*,-53.7,-4.3
Cc1nnc(N/N=C/c2ccccc2C(F)(F)F)n1N,-7.0,28.9,-8.3,17.4,-8.2,38.9*,-33.7,2.0
COc1cccc(C(=O)n2cnnc2N)c1OC,-12.9,-0.9,-6.4,1.1,-1.4,56.3*,51.4*,-3.2
CC(=O)c1ccc(NC(=O)c2sc3nc(N4CCOCC4)c4c(c3c2N)CCCC4)cc1,4.8,40.9,29.2,0.9,-1.8,43.3*,4.3,3.9
O=c1oc2ccccc2cc1-c1nnc(NCc2ccco2)s1,0.9,28.6,-4.5,?,6.2,38.1*,-37.6,3.9
O=C(CSc1nnc(-c2ccccc2)c2ccccc12)NCC1CCCO1 (stereo not given),.,.,-9.6,0.3,-0.7,0.1,.,.
SMILES,HKDC1 inh,PfG6PD inh,APOBEC3G inh,SUMO HTRF inh,A3A deaminase,PfM18AAP inh-1,PfM18AAP inh-2,CTSL1 counter
N#C/C(=C\c1c(N(Cc2ccccc2)Cc2ccccc2)nc2ccccn2c1=O)C(N)=O,-5.1,10.8,-3.5,3.2,-2.9,4.6,.,.
CC(=O)N(c1ccc2oc(=O)sc2c1)S(=O)(=O)c1cccs1,-31.8,14.1,-2.3,-10.3,-1.6,40.0*,-23.1,2.9
COc1cccc(NC(=O)c2sc3nc(N4CCOCC4)c4c(c3c2N)CCCC4)c1,12.3,57.7,-7.1,2.7,2.2,49.9*,1.7,-18.2
COc1ccc(OC)c(-c2nnc(NC(=O)C(C)Sc3nncn3C)s2)c1 (stereo not given),5.9,5.2,-1.7,15.7,-3.5,0.9,.,.
NC(=O)C1CCN(C(c2ccccc2)c2nnnn2C2CCCC2)CC1 (stereo not given),0.8,-10.5,2.7,10.4,1.6,-5.2,.,.
CC(CSc1n[nH]c(=S)s1)c1ccccc1 (stereo not given),-2.0,35.8,.,.,.,.,.,.
CSCCC1C(=O)OC2(C)CC(C)(C)NC(=S)N12 (stereo not given),-1.5,-12.7,-3.0,-15.4,-4.6,-0.1,.,.
CCOc1ccccc1/C=N/Nc1nc2c(N)ncnc2n1[C@H]1O[C@@H](CO)[C@H](O)[C@@H]1O,0.7,-9.0,-8.0,7.4,-0.2,36.2*,-25.5,3.9
COc1ccc(C)cc1NC(=O)CCS(=O)(=O)c1ccc2c(c1)oc(=O)n2C,7.6,6.8,-7.1,2.5,-3.3,-2.5,.,.
Cc1nc2oc3c(NCc4ccccn4)ncnc3c2c2c1COC(C)(C)C2,21.9,22.9,2.3,4.0,0.4,-0.8,.,.
N#Cc1c(NC(=O)CSc2ncn[nH]2)sc2c1CCCCC2,-1.9,-28.3,-7.4,1.7,-1.8,32.0*,-31.4,1.8
O=C(NNc1cccc(Cl)n1)Nc1cccc(Cl)c1,-2.1,49.1,-6.7,19.4,-6.4,52.2*,49.4*,1.8
COc1ccc(-c2c(C)nc3c(-c4ccccn4)cnn3c2N)cc1,-4.0,2.7,.,-22.6,.,37.6*,22.5,2.6
CCOC(=O)CN1NC2(CCC(C)CC2)NC1=S (stereo not given),-1.5,20.5,-8.3,7.3,-5.8,42.6*,-47.9,-2.7
COc1ccc(-n2c(SCC(=O)NCc3ccco3)nc3sc4c(c3c2=O)CCN(C)C4)cc1,0.3,22.2,2.6,9.6,2.8,34.1*,-18.3,-3.9
